Results published in ChEMBL document CHEMBL1144952 (J Med Chem, 2003).
pIC50, pKi: −log10 of the molar value.

Key:
Cannabinoid receptor 2 [1] = target: T1, Cannabinoid receptor 2 (Homo sapiens, UniProt P34972); assay: Percent Inhibition of binding at […] against human cannabinoid receptor 2 in chinese hamster ovary cells by using a radioligand WIN-55212-2 mesylate[57-3H]; type: cell-based; settings: CHO
Mus musculus [2] = assay: Effective dose of compound against inhibition of LPS stimulated TNF-alpha release when administered intravenously in mice; type: functional; settings: iv
Summary of the method: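 Female BALB/c mice, 6–8 weeks old. Compound in 10% propylene glycol/PBS was co-injected iv with LPS (E. coli O111:B4, 10 μg/mL in the dosing solution, 0.1 mL per mouse). Serum was taken 60 min later and TNF-α measured by ELISA; 8 mice per group, mean ± SD.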

Mus musculus [3] = assay: Percentage reduction of serum TNF-alpha when dose of 50 mg/kg was administered orally in mice; type: functional; settings: route oral
Summary of the method: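 Female BALB/c mice, 6–8 weeks old, given compound by gavage in 50% propylene glycol/water 10 min before iv LPS (0.1 mL of 10 μg/mL in PBS). Serum TNF-α was measured by ELISA 60 min after LPS; 8 mice per group, mean ± SD.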

Cannabinoid receptor 1 = Cannabinoid receptor 1 (Homo sapiens, UniProt P21554); assay: Binding affinity of compound against human cannabinoid receptor 1 in chinese hamster ovary cells by using radioligand CP-55940; type: cell-based, CHO
Summary of the method: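 CHO-K1 membranes expressing human CB1; CP55,940 used as radiolabelled tracer (routinely 10 nM). Bound label collected by filtration and measured by scintillation counting.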

Cannabinoid receptor 2 [4] = target: T1, Cannabinoid receptor 2; assay: Binding affinity against human cannabinoid receptor 2 in chinese hamster ovary cells using WIN-55212-2 mesylate[57-3H]; type: cell-based, CHO
[5] = In vitro inhibitory concentration of compound against TNF-alpha release in human peripheral blood mononuclear cells was determined; type: functional
Summary of the method: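 PBMCs isolated by ficoll from healthy donor blood and plated at 1 × 10^6 cells/mL in RPMI with 10% FBS. Compounds were added for 30 min before stimulation with LPS (25 ng/mL final). After 6 h at 37 °C, supernatant TNF-α was measured by ELISA.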

Cannabinoid receptor 2 [6] = target: T1, Cannabinoid receptor 2; assay: Percent Inhibition of binding at 100 nM against human cannabinoid receptor 2 in chinese hamster ovary cells by using a radioligand WIN-55212-2 mesylate[57-3H]; type: cell-based; settings: CHO

T1 sequence (P34972 whole entry): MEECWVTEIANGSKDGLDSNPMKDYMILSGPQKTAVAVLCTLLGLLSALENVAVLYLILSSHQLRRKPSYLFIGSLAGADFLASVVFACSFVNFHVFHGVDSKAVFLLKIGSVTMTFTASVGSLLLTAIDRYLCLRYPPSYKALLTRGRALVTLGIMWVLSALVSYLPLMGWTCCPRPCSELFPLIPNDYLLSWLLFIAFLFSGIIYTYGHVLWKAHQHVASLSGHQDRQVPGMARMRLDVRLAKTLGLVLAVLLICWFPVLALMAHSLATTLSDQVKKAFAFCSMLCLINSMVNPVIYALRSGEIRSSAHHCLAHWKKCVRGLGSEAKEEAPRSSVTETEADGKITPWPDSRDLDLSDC
Chain of Cannabinoid receptor 1 (P21554 whole entry): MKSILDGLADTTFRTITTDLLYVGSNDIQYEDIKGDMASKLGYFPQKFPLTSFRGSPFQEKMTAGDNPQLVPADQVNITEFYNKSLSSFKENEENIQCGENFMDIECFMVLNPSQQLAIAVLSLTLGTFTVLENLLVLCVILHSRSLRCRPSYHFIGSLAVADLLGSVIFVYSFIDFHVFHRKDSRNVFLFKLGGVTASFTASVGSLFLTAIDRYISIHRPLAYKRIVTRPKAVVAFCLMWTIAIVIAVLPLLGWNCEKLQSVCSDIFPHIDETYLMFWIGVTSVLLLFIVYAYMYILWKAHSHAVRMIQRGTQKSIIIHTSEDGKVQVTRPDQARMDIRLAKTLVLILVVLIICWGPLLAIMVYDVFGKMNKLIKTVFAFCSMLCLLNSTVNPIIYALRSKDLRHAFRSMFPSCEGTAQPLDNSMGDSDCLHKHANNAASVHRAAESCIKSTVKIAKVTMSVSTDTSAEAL

Structure (SMILES)	inhibition (Cannabinoid receptor 2 [1])	ED50 (Mus musculus [2])	Reduction (Mus musculus [3])	pKi (Cannabinoid receptor 1)	pKi (Cannabinoid receptor 2 [4])	pIC50 [5]	inhibition (Cannabinoid receptor 2 [6])
COc1cccc2c3c(=O)n(C(c4ccccc4)c4ccccn4)ccc3n(CCN3CCOCC3)c12 (configuration not stated)	13%						
COc1cccc2c3c(=O)n([C@@H]4C(C)(C)[C@@H]5CC[C@@]4(C)C5)ccc3n(CCN3CCOCC3)c12		2 mg/kg	61%	7.80	9.00	5.10	
COc1cccc2c(C(=O)NC(c3ccccc3)c3ccccn3)nn(CCN3CCOCC3)c12 (configuration not stated)				6.79	6.84	4.70	
CCCc1c(C(=O)NC2C(C)(C)[C@@H]3CC[C@@]2(C)C3)c2cccc(OC)c2n1CCN1CCOCC1 (some centres not stated)							6%
COc1cccc2c(C(=O)N(Cc3c(F)cccc3Cl)C(C)C)nn(CCN3CCOCC3)c12					7.16	4.44	
COc1cccc2c(C(=O)NC3C(C)(C)[C@@H]4CC[C@@]3(C)C4)c(C)n(CCN3CCOCC3)c12 (some centres not stated)				8.10	7.54	4.48	
COc1cccc2c(C(=O)NC3C(C)(C)[C@@H]4CC[C@@]3(C)C4)nn(CCN3CCOCC3)c12 (some centres not stated)				7.62	8.70	4.52	
COc1ccccc1CNC(=O)c1nn(CCN2CCOCC2)c2c(OC)cccc12					7.11	4.37	
CCc1c(C(=O)NC2C(C)(C)[C@@H]3CC[C@@]2(C)C3)c2cccc(OC)c2n1CCN1CCOCC1 (some centres not stated)					6.96		
COc1cccc2c(C(=O)NC3C(C)(C)[C@@H]4CC[C@@]3(C)C4)cn(CCN3CCOCC3)c12 (some centres not stated)				6.61	7.96	4.89	
COc1ccccc1Cn1ccc2c(c1=O)c1cccc(OC)c1n2CCN1CCOCC1				5.43	7.17	5.15	
